The values that follow come from ChEMBL document CHEMBL1153837, “Intracellular pharmacokinetics of once versus twice daily zidovudine and lamivudine in adolescents” (Antimicrob Agents Chemother, 2007).

In data set [1] the test system is Homo sapiens. Briefly: Drug metabolism in HIV-infected human PBMC assessed as zidovudine parent-drug level at 600 mg administered in two courses, first BID for 7 to 14 days followed by QD for 7 days and second course the subjects were switched to the other regimen measured per 10^6 cells in presence of Lamivudine. The format is ADME, organism-based. In short, it runs like this: (§1)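 Randomized crossover of Combivir: 600 mg ZDV/300 mg 3TC QD versus 300 mg/150 mg BID, in either order. Predose morning PBMC samples were taken on each regimen. Metabolites were separated on QMA cartridges, acid-phosphatase dephosphorylated, C-18 cleaned and quantified by RIA, reported per 10⁶ cells. Values below LLOQ were imputed as half LLOQ. Regimens were compared by Wilcoxon rank-sum; BID/QD ratios as medians with 95% CI.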

Data set [2] can be described thus: Half life in HIV-infected human plasma at 1500 mg. The format is ADME, cell-free.
Data set [3] concerns Homo sapiens. Briefly: Drug metabolism in HIV-infected human PBMC assessed as zidovudine triphosphate level at 600 mg administered in two courses, first BID for 7 to 14 days followed by QD for 7 days and second course the subjects were switched to the other regimen measured per 10^6 cells in presence of Lamivudine. It counts as ADME, organism-based. The gist of the method: as §1

The species entered for data set [4] is Homo sapiens. Put plainly: Tmax in HIV-infected human assessed as zidovudine diphosphate level in PBMC at 600 mg QD for 7 days in presence of Lamivudine. The settings on record: in vivo, 168 h. The format is ADME, organism-based. The gist of the method:
(§2)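 Adolescents on Combivir QD (two tablets) gave a predose morning sample, then bloods at 2, 4, 6, 12 and 24 h. PBMC were lysed in 70% methanol (15 mM Tris pH 7.0) and anion-exchange cartridges separated MP/DP/TP by KCl step elution. Fractions were dephosphorylated with acid phosphatase, then ZDV or 3TC was measured by RIA (LOQ 0.15 ng/ml). Noncompartmental parameters; AUC by trapezoidal method; undetectables set to half LLOQ.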

The subject of data set [5] is Homo sapiens. Briefly: Drug metabolism in HIV-infected human PBMC assessed as zidovudine diphosphate level at 600 mg administered in two courses, first QD for 7 days followed by BID for 7 to 14 days and second course the subjects were switched to the other regimen measured per 10^6 cells in presence of Lamivudine. It counts as ADME, organism-based. The gist of the method:
as §1

Data set [6] concerns Homo sapiens. Put plainly: Drug metabolism in HIV-infected human PBMC assessed as zidovudine diphosphate level at 600 mg administered in two courses, first BID for 7 to 14 days followed by QD for 7 days and second course the subjects were switched to the other regimen measured per 10^6 cells in presence of Lamivudine. The format is ADME, organism-based. In short, it runs like this: as §1

Data set [7] is described as follows: Half life in HIV-infected human at 300 mg, po bid. The settings on record: in vivo.
Data set [8] is filed under the species Homo sapiens. Briefly: AUC in HIV-infected human assessed as zidovudine monophosphate level in PBMC at 600 mg QD for 7 days in presence of Lamivudine. The format is ADME, organism-based. The settings on record: in vivo, 168 h. In short, it runs like this:
as §2

Data set [9] is described as follows: Half life in HIV-infected human at 600 mg, po qd. The settings on record: in vivo.
The species entered for data set [10] is Homo sapiens. Put plainly: AUC in HIV-infected human assessed as zidovudine triphosphate level in PBMC at 600 mg QD for 7 days in presence of Lamivudine. It counts as ADME, organism-based. The settings on record: in vivo, 168 h. In short, it runs like this:
as §2

Data set [11] is filed under the species Homo sapiens. Briefly: Cmax in HIV-infected human assessed as zidovudine monophosphate level in PBMC at 600 mg QD for 7 days measured per 10^6 cells in presence of Lamivudine. It counts as ADME, organism-based. Further details: dose 600 mg. The note with it: 168 h. The gist of the method:
as §2

Data set [12] is filed under the species Homo sapiens. Briefly: AUC in HIV-infected human assessed as zidovudine diphosphate level in PBMC at 600 mg QD for 7 days in presence of Lamivudine. The note with it: in vivo, 168 h. It counts as ADME, organism-based. In short, it runs like this:
as §2

For data set [13], the species on record is Homo sapiens. Put plainly: Cmax in HIV-infected human assessed as zidovudine diphosphate level in PBMC at 600 mg QD for 7 days measured per 10^6 cells in presence of Lamivudine. It counts as ADME, organism-based. Further details: dose 600 mg. The settings on record: 168 h. The gist of the method: as §2
The test system of data set [14] is Homo sapiens. Briefly: Drug metabolism in HIV-infected human PBMC assessed as zidovudine monophosphate level at 600 mg administered in two courses, first QD for 7 days followed by BID for 7 to 14 days and second course the subjects were switched to the other regimen measured per 10^6 cells in presence of Lamivudine. It counts as ADME, organism-based. The gist of the method:
as §1

Data set [15] deals with Homo sapiens. Put plainly: Drug metabolism in HIV-infected human PBMC assessed as zidovudine parent-drug level at 600 mg administered in two courses, first QD for 7 days followed by BID for 7 to 14 days and second course the subjects were switched to the other regimen measured per 10^6 cells in presence of Lamivudine. It counts as ADME, organism-based. In short, it runs like this:
as §1

The species entered for data set [16] is Homo sapiens. Put plainly: Tmax in HIV-infected human assessed as zidovudine triphosphate level in PBMC at 600 mg QD for 7 days in presence of Lamivudine. The format is ADME, organism-based. The note with it: in vivo, 168 h. In short, it runs like this:
as §2

For data set [17], the species on record is Homo sapiens. Briefly: Cmax in HIV-infected human assessed as zidovudine triphosphate level in PBMC at 600 mg QD for 7 days measured per 10^6 cells in presence of Lamivudine. It counts as ADME, organism-based. Further details: dose 600 mg. The note with it: 168 h. The gist of the method: as §2
The species named for data set [18] is Homo sapiens. Put plainly: Tmax in HIV-infected human assessed as zidovudine monophosphate level in PBMC at 600 mg QD for 7 days in presence of Lamivudine. It counts as ADME, organism-based. The settings on record: in vivo, 168 h. The gist of the method:
as §2

The subject of data set [19] is Homo sapiens. Put plainly: Drug metabolism in HIV-infected human PBMC assessed as zidovudine triphosphate level at 600 mg administered in two courses, first QD for 7 days followed by BID for 7 to 14 days and second course the subjects were switched to the other regimen measured per 10^6 cells in presence of Lamivudine. The format is ADME, organism-based. The gist of the method:
as §1

Data set [20] concerns Homo sapiens. Put plainly: Drug metabolism in HIV-infected human PBMC assessed as zidovudine monophosphate level at 600 mg administered in two courses, first BID for 7 to 14 days followed by QD for 7 days and second course the subjects were switched to the other regimen measured per 10^6 cells in presence of Lamivudine. It counts as ADME, organism-based. The gist of the method: as §1

Data set [21] is filed under the species Homo sapiens. Put plainly: Cmax in HIV-infected human assessed as Lamivudine diphosphate level in PBMC at 300 mg QD for 7 days measured per 10^6 cells in presence of zidovudine. It counts as ADME, organism-based. The arrangement: dose 300 mg. The note with it: 168 h. In short, it runs like this: as §2
The species entered for data set [22] is Homo sapiens. Briefly: Tmax in HIV-infected human assessed as Lamivudine triphosphate level in PBMC at 300 mg QD for 7 days in presence of zidovudine. The format is ADME, organism-based. The note with it: in vivo, 168 h. The gist of the method: as §2
The species named for data set [23] is Homo sapiens. Briefly: Cmax in HIV-infected human assessed as Lamivudine triphosphate level in PBMC at 300 mg QD for 7 days measured per 10^6 cells in presence of zidovudine. The settings on record: 168 h. The arrangement: dose 300 mg. It counts as ADME, organism-based. In short, it runs like this:
as §2

Data set [24] has as its system Homo sapiens. Briefly: Drug metabolism in HIV-infected human PBMC assessed as lamivudine parent-drug level at 300 mg administered in two courses, first QD for 7 days followed by BID for 7 to 14 days and second course the subjects were switched to the other regimen measured per 10^6 cells in presence of zidovudine.
Data set [25] deals with Homo sapiens. Briefly: Drug metabolism in HIV-infected human PBMC assessed as lamivudine monophosphate level at 300 mg administered in two courses, first BID for 7 to 14 days followed by QD for 7 days and second course the subjects were switched to the other regimen measured per 10^6 cells in presence of lamivudine.
The species entered for data set [26] is Homo sapiens. Briefly: AUC in HIV-infected human assessed as Lamivudine diphosphate level in PBMC at 300 mg QD for 7 days in presence of zidovudine. It counts as ADME, organism-based. The note with it: in vivo, 168 h. In short, it runs like this:
as §2

The species entered for data set [27] is Homo sapiens. Put plainly: Cmax in HIV-infected human assessed as Lamivudine monophosphate level in PBMC at 300 mg QD for 7 days measured per 10^6 cells in presence of zidovudine. It counts as ADME, organism-based. Further details: dose 300 mg. The note with it: 168 h. The gist of the method: as §2
Data set [28] is filed under the species Homo sapiens. Put plainly: Tmax in HIV-infected human assessed as Lamivudine monophosphate level in PBMC at 300 mg QD for 7 days in presence of zidovudine. The settings on record: in vivo, 168 h. The format is ADME, organism-based. The gist of the method: as §2
Data set [29] has as its system Homo sapiens. Put plainly: Drug metabolism in HIV-infected human PBMC assessed as lamivudine monophosphate level at 300 mg administered in two courses, first QD for 7 days followed by BID for 7 to 14 days and second course the subjects were switched to the other regimen measured per 10^6 cells in presence of lamivudine.
Data set [30] deals with Homo sapiens. Put plainly: Drug metabolism in HIV-infected human PBMC assessed as lamivudine diphosphate level at 300 mg administered in two courses, first QD for 7 days followed by BID for 7 to 14 days and second course the subjects were switched to the other regimen measured per 10^6 cells in presence of lamivudine.
For data set [31], the species on record is Homo sapiens. Put plainly: AUC in HIV-infected human assessed as Lamivudine monophosphate level in PBMC at 300 mg QD for 7 days in presence of zidovudine. The format is ADME, organism-based. The note with it: in vivo, 168 h. The gist of the method: as §2
The species named for data set [32] is Homo sapiens. Briefly: Tmax in HIV-infected human assessed as Lamivudine diphosphate level in PBMC at 300 mg QD for 7 days in presence of zidovudine. It counts as ADME, organism-based. The note with it: in vivo, 168 h. In short, it runs like this: as §2
In data set [33] the test system is Homo sapiens. Briefly: Drug metabolism in HIV-infected human PBMC assessed as lamivudine parent-drug level at 300 mg administered in two courses, first BID for 7 to 14 days followed by QD for 7 days and second course the subjects were switched to the other regimen measured per 10^6 cells in presence of zidovudine.
For data set [34], the species on record is Homo sapiens. Put plainly: AUC in HIV-infected human assessed as Lamivudine triphosphate level in PBMC at 300 mg QD for 7 days in presence of zidovudine. The settings on record: in vivo, 168 h. It counts as ADME, organism-based. The gist of the method: as §2

Structures are written as SMILES.

A word on the half-life: it is the time needed for the level to fall by half in the phase considered. Read a high half-life as slow loss. The Tmax is the time from dosing to the highest level. Consider `Cc1cn([C@H]2C[C@H](N=[N+]=[N-])[C@@H](CO)O2)c(=O)[nH]c1=O` [ZIDOVUDINE], for which the Drug uptake in data set [1] is on record as 23.5 fmol; in [3] it was 15.4 fmol; in [5] it was 11.5 fmol; in data set [6], 12.2 fmol; in data set [14], 76.2 fmol; in data set [15], 23.5 fmol. For the same compound, the values for the Drug uptake in data set [19] and in data set [20] were 9.3 fmol and 75.3 fmol, respectively. Further, the half-life in [2] is 1 h; in data set [7] it was 5.48 h; in data set [9], 6.3 h. For the same compound, the time of peak concentration (Tmax) in data set [4] was found to be 3.48 h; in [16], 4.74 h; in data set [18] it was 2.44 h. The results for the AUC in [8], in data set [10] and in data set [12] were 11883 fmol, 502 fmol and 627 fmol, respectively. The values for the Cmax in data set [11], in data set [13] and in data set [17] were 2997.65 fmol, 62.47 fmol and 43.9 fmol, respectively.

`Nc1ccn([C@@H]2CS[C@H](CO)O2)c(=O)n1` [LAMIVUDINE]: the values for the Cmax in data set [21], in data set [23] and in [27] were 4424 fmol, 4840 fmol and 760 fmol, respectively. The Tmax came out at 6.67 h in data set [22], 6.3 h in data set [28] and 6.37 h in [32]. Also, the figures for the lamivudine parent-drug uptake in data set [24] and in data set [33] were 302 pmol and 437 pmol, respectively. Further, the lamivudine monophosphate uptake in [25] worked out at 396 pmol; in data set [29], 282 pmol. Also, the results for the AUC in data set [26], in [31] and in data set [34] were 70.01 pmol, 10.42 pmol and 65.19 pmol, respectively. In data set [30], the lamivudine diphosphate uptake amounted to 1934 pmol.
